Most compounds without a hit are left out; they make up all but 1.6% or so of the library.
TDP2 inh – TDP2 (human) inhibition, absorbance primary screen; AID 720702; O95551; recombinant TDP2, T5PNP hydrolysis, p-nitrophenol absorbance 415 nm; actives 0.34% (n = 370,000); inhibition, % at 12.8 µM;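 active = inhibition above the mean of all tested compounds plus 3 SD, set per campaign, cut at about 25% in these data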;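 note: 0% = DMSO with enzyme and 100% = buffer with substrate but no TDP2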
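Test system: human TDP2 enzyme; Input: 120 nM TDP2 per well; Buffer or medium: Mg2+-containing Tris-HCl buffer, pH 7.5; Reagent: 5 mM T5PNP; Dosing: 12.8 µM single point, 1% DMSO; Incubation: reaction 2 h, 37 °C; Detection: p-Nitrophenol epi absorbance; Read-out: % inhibition relative to enzyme-containing and enzyme-free wells; Replicates: single well per compound.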
HKDC1 inhibitor – blocks human hexokinase HKDC1 activity; recombinant HKDC1, G6PDH/diaphorase resazurin coupled fluorescence; actives 0.16% (n = 340,000); inhibition, % at 20 µM;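 active = inhibition above about 35% when tested at 20 µM, limit read from the data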;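 note: plate controls were DMSO wells with enzyme for no effect and DMSO wells lacking enzyme for full effect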
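Assay system – recombinant HKDC1 (HK5) hexokinase enzyme, produced in-house · Input – HKDC1 at 5 µg/mL · Reagent – glucose plus 1 mM ATP as hexokinase substrates · Timing – 90 min reaction incubation at room temperature, dark · Measured by – G6PDH/diaphorase-coupled fluorescence, 1 mM NADP, 100 µM resazurin, 525/613 nm · Benchmarks – DMSO-enzyme wells negative, buffer-substituted wells positive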
UCH37 DUB inh – inhibitors of human deubiquitinating enzyme UCH37; actives 0.33% (n = 330,000); Q9Y5K5; purified proteasome/UCH37, Ub-AMC cleavage fluorescence; inhibition, % (concentration not given with the values);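 active = mean inhibition over replicate wells above about 20%, limit read from the data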;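 note: 0% = compound-free wells with enzyme and 100% = wells lacking proteasome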
Target sequence (Q9Y5K5 whole entry, looked up): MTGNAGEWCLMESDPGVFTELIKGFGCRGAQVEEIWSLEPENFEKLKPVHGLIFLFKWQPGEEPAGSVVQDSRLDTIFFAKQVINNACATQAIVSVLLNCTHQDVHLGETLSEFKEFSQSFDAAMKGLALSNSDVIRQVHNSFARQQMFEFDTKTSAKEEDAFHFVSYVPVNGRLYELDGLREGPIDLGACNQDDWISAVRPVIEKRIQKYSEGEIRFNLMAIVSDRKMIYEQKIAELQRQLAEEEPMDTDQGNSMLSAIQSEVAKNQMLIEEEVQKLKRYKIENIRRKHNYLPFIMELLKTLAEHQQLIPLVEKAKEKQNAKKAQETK
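Material: Human UCH37 enzyme supplied as purified proteasome complex | Schedule: 30 min preincubation with enzyme, 25 min cleavage at room temperature | Detection: AMC fluorescence 355/460 nm | Measure: % inhibition of Ub-AMC cleavage fluorescence | Controls: Wells without proteasome as full block, compound-free enzyme plus substrate as uninhibited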
GSTO1 inh – counter-screen for RBBP9 inhibitors: inhibitors of human GSTO1. AID 1974. recombinant GSTO1, activity-based probe fluorescence polarization. P78417. actives 1.1% (n = 300,000). inhibition, % at 5.96 µM;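 active = inhibition above the campaign mean inhibition plus 3 SD, cut at about 35% in these data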;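 note: 0% = GSTO1-1 with DMSO and 100% = wells lacking GSTO1-1 enzyme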
Target sequence (P78417 whole entry, looked up): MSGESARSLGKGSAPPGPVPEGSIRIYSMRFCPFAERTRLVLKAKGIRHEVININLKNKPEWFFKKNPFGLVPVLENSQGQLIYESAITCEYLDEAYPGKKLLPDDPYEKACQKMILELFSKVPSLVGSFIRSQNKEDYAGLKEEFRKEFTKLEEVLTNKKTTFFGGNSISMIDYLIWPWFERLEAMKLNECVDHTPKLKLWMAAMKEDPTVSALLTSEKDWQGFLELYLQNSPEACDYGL
CTSL1 counter – counter-screen for PFM18AAP inhibitors: inhibitors of F. hepatica cathepsin L1; inhibition, % at 5.96 µM; AID 1906; actives 0.49% (n = 300,000); recombinant F. hepatica cathepsin L1, Z-Leu-Arg-MCA fluorescence;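 active = inhibition above the mean of all tested compounds plus 3 SD, set per screening campaign, cut at about 17% in these data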;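 note: 0% = plate median of test compound wells and 100% = 1 µM Z-Phe-Ala-diazomethylketone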
PAD4 inh – blocks human protein arginine deiminase 4 | AID 485272 | Q9UM07 | recombinant PAD4, RCA probe fluorescence polarization | inhibition, % at 6.36 µM | actives 0.41% (n = 330,000);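 active = percent inhibition above a cutoff equal to the mean of all tested compounds plus 3 SD, cut at about 15% in these data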;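 note: 0% = PAD4 with RCA probe and DMSO and 100% = probe without PAD4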
* hit, by the source's call; · = no result shown.

SMILES	TDP2 inh	HKDC1 inhibitor	UCH37 DUB inh	GSTO1 inh	CTSL1 counter	PAD4 inh
NC(=S)N/N=C1\CCOc2ccc(F)cc21	9	0	·	8	18*	-1
CN(C)c1ccc(C=c2c3cc([N+](=O)[O-])ccc3n3c2cc(-c2ccccc2)[n+]3C)cc1	-6	20	·	·	·	·
Cc1nn(-c2ccccc2)c(N2CCCC2)c1C=NNC(=S)Nc1cc(C(F)(F)F)ccc1Cl	·	·	-16	·	·	·
O=C(COc1ccc(Cl)cc1Cl)NCC(=O)NN=Cc1c[nH]c2ccccc12	·	·	6	·	·	·
CCOC(=O)C1CCCN(S(=O)(=O)c2ccc(Br)s2)C1 (centres undefined)	0	-13	1	9	17*	-4
O=C(c1cccnc1)N1CCN(C(=O)c2cccc(Cl)c2)CC1	2	-4	2	3	1	-1
CN(C)C(CNC(=O)C1CCCN(C(=O)c2ccc(Cl)cc2)C1)c1ccco1 (centres undefined)	-2	-6	1	4	18*	-3
O=C(C1=C[C@@H](c2ccc(Br)cc2)C[C@@H](OCCCCO)O1)N1CCN(Cc2ccc3c(c2)OCO3)CC1	5	1	30*	3	3	0
CC1(OC(=O)c2ccc(Cl)nc2)C(=O)C=C2C=C3CCCN3C=C2C1=O (centres undefined)	11	16	5	35*	4	-5
CC(C(=O)NNS(=O)(=O)c1cccc(C(F)(F)F)c1)n1nnc(N2CCOCC2)n1 (centres undefined)	1	-2	5	12	59*	1
COc1ccc(C=NNC(=O)CNC(=O)/C=C/c2ccco2)cc1OC	·	·	8	·	·	·
CC(C)(C)N1C(=O)[C@H]2[C@@H](c3ccc(Br)cc3)N3C(=O)N(c4ccccc4)C(=O)[C@@]3(Cc3ccccc3)[C@H]2C1=O	1	-2	27*	2	0	-1
Cc1ccc(NCC(=O)NN=Cc2cccn2C)cc1	·	·	7	·	·	·
COc1cc(C=NNC(=O)c2cc(-c3ccccc3)nc3ccccc23)ccc1O	·	·	4	·	·	·
CC(=O)Nc1cccc(C(C)=NN2C(C)CCCC2C)c1 (centres undefined)	·	·	2	·	·	·
CC(=O)c1cc2c(O)c(O)ccc2o1	-14	19	1	37*	-1	-2
N#CC1=C(N)C(C#N)(C#N)[C@H](c2ccncc2)[C@H]2CN(C(=O)OCc3ccccc3)CC=C12	3	17	-33	17	19*	-1
Cc1nnc(NC(=O)CSc2ccc(-c3ccco3)nn2)s1	-6	5	4	54*	2	-2
Cc1nn(-c2ccccc2)c(N2CCCC2)c1/C=C1\N=C(c2ccc(F)cc2)OC1=O	13	5	7	-1	70*	0
CCN(CC)C(=O)c1[nH]cnc1C(=O)N[C@@H](C)C(=O)OC(C)(C)C	4	-3	32*	4	4	-3
COC(CN(C)C(C(=O)NC1CCCCC1)c1ccccc1)OC (centres undefined)	3	-5	0	1	-1	1
CCCCCCCCCCCC(=O)NN=Cc1ccco1	·	·	4	·	·	·
CN(N=Cc1cccs1)c1cc(=O)n(C)c(=O)[nH]1	·	·	21*	·	·	·
O=[N+]([O-])c1cccnc1-n1cnc2ccccc21	-15	8	1	5	0	4
N#CCCn1cc(C=NNC(N)=S)c(-c2ccc(-c3ccccc3)cc2)n1	·	·	2	·	·	·
SMILES	TDP2 inh	HKDC1 inhibitor	UCH37 DUB inh	GSTO1 inh	CTSL1 counter	PAD4 inh
COc1cc(CC(=O)NN=Cc2ccc([N+](=O)[O-])cc2)c([N+](=O)[O-])cc1OC	·	·	10	·	·	·
CCSc1nnc(NC(=O)CSc2nc(CC)nc3c2c(=O)n(C)c(=O)n3C)s1	8	-6	-1	36*	1	0
CC(C)C(NC(=O)c1ccco1)C(=O)NCC(c1ccco1)N1CCCCC1 (centres undefined)	2	-10	-1	-2	79*	1
Cc1ccccc1NC(=O)NC1(C(=O)NCCCN2CCOCC2)CCCCC1	-6	-5	35*	-2	0	-1
O=C(O)c1cccc(NN=Cc2cc(Br)cc(Br)c2O)c1	·	·	10	·	·	·
COc1ccc(C=NN2C(C)CCCC2C)cc1OC (centres undefined)	·	·	5	·	·	·
Cc1c(N=C2C=C(Br)C(=O)C(Br)=C2)c(=O)n(-c2ccccc2)n1C	61*	21	2	·	·	·
O=C(O)c1cc(N/N=C/C(Cl)=C/c2ccccc2)ccc1Cl	11	2	·	40*	0	1
CC[n+]1ccccc1/C=C/c1ccc(N(C)C)cc1	-17	0	21*	·	·	·
Cc1ccc(C(=O)CNc2cc(C)ccc2C)cc1	-1	-3	1	2	3	-2
CN(C)S(=O)(=O)c1cccc(-n2sc3ccccc3c2=O)c1	-8	4	4	-7	2	27*
CCCOc1ccc(-c2c(C(=O)NN=Cc3ccc(OC)cc3)nnn2-c2nonc2N)cc1	·	·	1	·	·	·
COc1ccc(N(CC(=O)NN=C(C)CCc2ccccc2)S(=O)(=O)c2ccc(C)cc2)cc1	·	·	4	·	·	·
CC(C)(C)c1ccc(NS(=O)(=O)c2ccc(N)cc2)cc1	7	1	3	36*	-4	-3
Cc1nonc1C(=O)NN=Cc1cc2c(cc1Br)OCO2	·	·	-1	·	·	·
COc1cc(/C=C2\CCc3c2nc2ccccc2c3C(=O)O)cc(OC)c1OC	3	11	-15	35*	0	4
CCOc1ccc(Cl)cc1C(c1c(C)[nH][nH]c1=O)c1c(C)[nH][nH]c1=O	2	0	4	·	·	·
C(=Nn1cnnc1)c1cn(Cc2ccccc2)c2ccccc12	·	·	0	·	·	·
COC(=O)C1=C(C(=O)OC)[C@@H]2N(C)c3ccc(OC)cc3[C@@]23C[C@@H](C(=O)OC)N(C(=O)c2cccs2)C3=N1	·	2	42*	-9	-2	6
COC(=O)c1cc[n+](CC(=O)c2ccccc2)cc1	-5	5	23*	9	0	1
O=C1CC(=O)N(Cc2ccco2)C(=O)N1	16	12	6	37*	-4	-4
CCCC[C@H](CC(=O)c1ccccc1)[C@@H](OC(C)=O)C(=O)Oc1c(C(C)C)cccc1C(C)C	5	-1	25*	·	·	-1

Screening data from PubChem.
